The text below walks through data of ChEMBL document CHEMBL5661979, “Pharmacological inhibition of BMK1 suppresses tumor growth through promyelocytic leukemia protein” (Cancer Cell, 2010).

Structures are written as SMILES. Calls of active or inactive are those of the source. The calls are words filed in the database; no cut-off is given here. Where only a bound is given, the exact number is not on record here.

For data set [1], the target named is Mitogen-activated protein kinase 7 (Mus musculus) (UniProt Q9WVS8). Nature of the data set: Inhibition of BMK1 in pml null mouse MEF cells assessed as increase in p21 protein expression at 5 uM incubated for 16 hrs by Western blot analysis. It counts as cell-based. The gist of the method:
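Pml+/+ or Pml−/− MEFs treated ±5 μM inhibitor for 16 h. Lysates western blotted for p21, quantified by densitometry and normalized to GAPDH, relative to untreated Pml+/+ MEF set as 1. n = 3, ±SEM.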
For orientation: A western blot detects proteins with antibodies after separation by electrophoresis.

A short description of data set [2]: MRT in Sprague-Dawley rat at 1 mg/kg, iv measured up to 8 hrs by LC-MS/MS analysis. It counts as ADME, organism-based. To be noted: in vivo.
The target in data set [3] is Serine/threonine-protein kinase SMG1 (Homo sapiens, UniProt Q96Q15). As to the kind of experiment: Inhibition of SMG1 in human HeLa cells lysate pre incubated for 15 mins followed by ATP acyl phosphate probe addition and measured after 10 mins by LC-MS/MS analysis. Type of data set: subcellular.
Data set [4] in a line: Inhibition of CK1g1/g2/g3 in human HeLa cells lysate pre incubated for 15 mins followed by ADP acyl phosphate probe addition and measured after 10 mins by LC-MS/MS analysis. It counts as subcellular.
In data set [5] the target is Dual specificity mitogen-activated protein kinase kinase 5 (Homo sapiens, UniProt Q13163). Nature of the data set: Inhibition of MAP2K5 in human HeLa cells lysate pre incubated for 15 mins followed by ADP acyl phosphate probe addition and measured after 10 mins by LC-MS/MS analysis. Type of data set: subcellular.
The nature of data set [6]: Inhibition of MAP3K2/MAP3K3 in human HeLa cells lysate at 50 uM pre incubated for 15 mins followed by ADP acyl phosphate probe addition and measured after 10 mins by LC-MS/MS analysis relative to control. Conditions: 25 min, condition cancer.
Data set [7] concerns the target Serine/threonine-protein kinase Nek3 (Homo sapiens, UniProt P51956). Nature of the data set: Inhibition of NEK3 in human HeLa cells lysate pre incubated for 15 mins followed by ADP acyl phosphate probe addition and measured after 10 mins by LC-MS/MS analysis. Type of data set: subcellular.
Data set [8] deals with Interferon-induced, double-stranded RNA-activated protein kinase (Homo sapiens, UniProt P19525). As to the kind of experiment: Inhibition of PKR in human HeLa cells lysate pre incubated for 15 mins followed by ATP acyl phosphate probe addition and measured after 10 mins by LC-MS/MS analysis. Type of data set: subcellular.
Data set [9] addresses Phosphatidylinositol 5-phosphate 4-kinase type-2 beta (Homo sapiens, UniProt P78356). As to the kind of experiment: Inhibition of PIP5K2B in human HeLa cells lysate pre incubated for 15 mins followed by ATP acyl phosphate probe addition and measured after 10 mins by LC-MS/MS analysis. Type of data set: subcellular.
Data set [10] is described as follows: Toxicity in C57Bl/6 mouse assessed as effect on sodium level at 50 mg/kg, ip for 14 days (reference value: 156 mM). Type of data set: organism-based. To be noted: in vivo, 336 h, time 14 day.
The target in data set [11] is Interleukin-1 receptor-associated kinase 4 (Homo sapiens, UniProt Q9NWZ3). As to the kind of experiment: Inhibition of IRAK4 in human HeLa cells lysate pre incubated for 15 mins followed by ATP acyl phosphate probe addition and measured after 10 mins by LC-MS/MS analysis. It counts as subcellular.
In data set [12] the target is T1, Interleukin-1 receptor-associated kinase 4 (Homo sapiens) (UniProt Q9NWZ3).
T1 sequence (whole entry): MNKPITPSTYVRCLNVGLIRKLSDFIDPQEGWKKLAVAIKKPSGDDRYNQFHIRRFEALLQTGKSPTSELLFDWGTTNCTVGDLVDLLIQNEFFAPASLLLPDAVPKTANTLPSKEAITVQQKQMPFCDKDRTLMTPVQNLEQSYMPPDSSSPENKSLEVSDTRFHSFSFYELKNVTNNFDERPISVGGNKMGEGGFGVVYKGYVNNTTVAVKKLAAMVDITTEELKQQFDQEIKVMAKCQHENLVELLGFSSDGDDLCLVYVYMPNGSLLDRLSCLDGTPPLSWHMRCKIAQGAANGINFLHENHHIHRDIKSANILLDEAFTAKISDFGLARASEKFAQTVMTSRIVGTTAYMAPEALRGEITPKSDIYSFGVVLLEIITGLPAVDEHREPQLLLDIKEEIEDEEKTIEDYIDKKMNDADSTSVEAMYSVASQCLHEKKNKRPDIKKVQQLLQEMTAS
Nature of the data set: Inhibition of IRAK4 in human HeLa cells lysate at 50 uM pre incubated for 15 mins followed by ATP acyl phosphate probe addition and measured after 10 mins by LC-MS/MS analysis relative to control. To be noted: time 25.0 min. Type of data set: subcellular.

The nature of data set [13]: Inhibition of PKD1/2 in human HeLa cells lysate at 10 uM pre incubated for 15 mins followed by ATP acyl phosphate probe addition and measured after 10 mins by LC-MS/MS analysis relative to control. Conditions: 25 min, condition cancer.
The target in data set [14] is Serine/threonine-protein kinase 3/4 (Homo sapiens) (UniProt Q13043+Q13188). As to the kind of experiment: Inhibition of MST1/2 in human HeLa cells lysate at 50 uM pre incubated for 15 mins followed by ATP acyl phosphate probe addition and measured after 10 mins by LC-MS/MS analysis relative to control. It counts as subcellular. To be noted: time 25.0 min.
For data set [15], the target named is Cyclin-dependent kinase 9 (Homo sapiens, UniProt P50750). Nature of the data set: Inhibition of CDK9 in human HeLa cells lysate at 2 uM pre incubated for 15 mins followed by ATP acyl phosphate probe addition and measured after 10 mins by LC-MS/MS analysis relative to control. To be noted: time 25.0 min. Type of data set: subcellular. The procedure, abridged:
(§1)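 KiNativ profiling in HeLa lysate (5 mg/mL total protein). Lysate incubated 15 min with inhibitor at 50, 10, 2, 0.8 or 0 μM. ATP or ADP acylphosphate probe then added (5 μM final) and reacted 10 min. Reaction stopped with urea and analysed by targeted MS, using up to four fragment ions per kinase peptide-probe conjugate. % inhibition taken against untreated lysate. Run in duplicate.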

Data set [16] has as its target Serine/threonine-protein kinase PLK1 (Homo sapiens, UniProt P53350). As to the kind of experiment: Inhibition of PLK1 in human HeLa cells lysate at 10 uM pre incubated for 15 mins followed by ADP acyl phosphate probe addition and measured after 10 mins by LC-MS/MS analysis relative to control. Conditions: time 25.0 min. It counts as subcellular.
For data set [17], the target named is Interleukin-1 receptor-associated kinase 1 (Homo sapiens, UniProt P51617). Nature of the data set: Inhibition of IRAK1 in human HeLa cells lysate at 10 uM pre incubated for 15 mins followed by ATP acyl phosphate probe addition and measured after 10 mins by LC-MS/MS analysis relative to control. It counts as subcellular. To be noted: time 25.0 min.
Data set [18] concerns the target Dual specificity protein kinase TTK (Homo sapiens) (UniProt P33981). As to the kind of experiment: Inhibition of TTK (unknown origin) assessed as remaining activity at 10 uM by ATP-competition binding assay relative to control.
Data set [19] in a line: Toxicity in C57Bl/6 mouse assessed as effect on total bilirubin level at 50 mg/kg, ip for 14 days (reference value: 0.3 mg/dl). Type of data set: organism-based. Conditions: in vivo, 336 h, time 14 day.
Data set [20] is described as follows: Inhibition of CDK5/PRKX/PRKY in human HeLa cells lysate at 50 uM pre incubated for 15 mins followed by ADP acyl phosphate probe addition and measured after 10 mins by LC-MS/MS analysis relative to control. Conditions: 25 min, condition cancer. The procedure, abridged: as §1
Data set [21] addresses p38 delta/gamma (Homo sapiens) (UniProt O15264+P53778). Nature of the data set: Inhibition of p38d/p38g in human HeLa cells lysate at 10 uM pre incubated for 15 mins followed by ATP acyl phosphate probe addition and measured after 10 mins by LC-MS/MS analysis relative to control. It counts as subcellular. To be noted: time 25.0 min.

One may read the inhibition as the change of the read-out against control, counted positive when it falls. One may read the MRT as the average time that molecules of a dose stay in the body. For orientation: IC50 means the concentration needed to halve the response being measured. A higher IC50 goes with weaker potency.

Sequence of Phosphatidylinositol 5-phosphate 4-kinase type-2 beta (P78356 whole entry): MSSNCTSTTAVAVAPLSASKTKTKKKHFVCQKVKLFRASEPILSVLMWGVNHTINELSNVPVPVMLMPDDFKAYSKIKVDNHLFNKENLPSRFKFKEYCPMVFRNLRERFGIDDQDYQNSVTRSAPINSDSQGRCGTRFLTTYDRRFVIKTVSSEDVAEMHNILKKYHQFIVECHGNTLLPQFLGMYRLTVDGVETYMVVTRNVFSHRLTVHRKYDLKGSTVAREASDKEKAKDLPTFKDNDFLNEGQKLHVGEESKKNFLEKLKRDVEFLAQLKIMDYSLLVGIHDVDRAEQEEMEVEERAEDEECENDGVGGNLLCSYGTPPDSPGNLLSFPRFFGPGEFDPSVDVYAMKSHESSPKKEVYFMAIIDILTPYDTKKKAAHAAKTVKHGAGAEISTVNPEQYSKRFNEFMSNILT
Sequence of Cyclin-dependent kinase 9 (P50750 whole entry, the tested form may be a part): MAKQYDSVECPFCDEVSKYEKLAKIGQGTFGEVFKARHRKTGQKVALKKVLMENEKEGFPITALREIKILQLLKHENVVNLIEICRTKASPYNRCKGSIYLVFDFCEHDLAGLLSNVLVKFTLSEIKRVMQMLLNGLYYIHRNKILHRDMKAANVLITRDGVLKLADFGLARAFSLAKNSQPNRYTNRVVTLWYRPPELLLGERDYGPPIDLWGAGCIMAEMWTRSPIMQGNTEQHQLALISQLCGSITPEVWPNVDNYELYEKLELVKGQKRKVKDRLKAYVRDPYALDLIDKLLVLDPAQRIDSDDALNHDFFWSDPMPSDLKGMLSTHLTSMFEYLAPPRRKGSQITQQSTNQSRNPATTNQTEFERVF
Sequence of Serine/threonine-protein kinase SMG1 (Q96Q15 whole entry): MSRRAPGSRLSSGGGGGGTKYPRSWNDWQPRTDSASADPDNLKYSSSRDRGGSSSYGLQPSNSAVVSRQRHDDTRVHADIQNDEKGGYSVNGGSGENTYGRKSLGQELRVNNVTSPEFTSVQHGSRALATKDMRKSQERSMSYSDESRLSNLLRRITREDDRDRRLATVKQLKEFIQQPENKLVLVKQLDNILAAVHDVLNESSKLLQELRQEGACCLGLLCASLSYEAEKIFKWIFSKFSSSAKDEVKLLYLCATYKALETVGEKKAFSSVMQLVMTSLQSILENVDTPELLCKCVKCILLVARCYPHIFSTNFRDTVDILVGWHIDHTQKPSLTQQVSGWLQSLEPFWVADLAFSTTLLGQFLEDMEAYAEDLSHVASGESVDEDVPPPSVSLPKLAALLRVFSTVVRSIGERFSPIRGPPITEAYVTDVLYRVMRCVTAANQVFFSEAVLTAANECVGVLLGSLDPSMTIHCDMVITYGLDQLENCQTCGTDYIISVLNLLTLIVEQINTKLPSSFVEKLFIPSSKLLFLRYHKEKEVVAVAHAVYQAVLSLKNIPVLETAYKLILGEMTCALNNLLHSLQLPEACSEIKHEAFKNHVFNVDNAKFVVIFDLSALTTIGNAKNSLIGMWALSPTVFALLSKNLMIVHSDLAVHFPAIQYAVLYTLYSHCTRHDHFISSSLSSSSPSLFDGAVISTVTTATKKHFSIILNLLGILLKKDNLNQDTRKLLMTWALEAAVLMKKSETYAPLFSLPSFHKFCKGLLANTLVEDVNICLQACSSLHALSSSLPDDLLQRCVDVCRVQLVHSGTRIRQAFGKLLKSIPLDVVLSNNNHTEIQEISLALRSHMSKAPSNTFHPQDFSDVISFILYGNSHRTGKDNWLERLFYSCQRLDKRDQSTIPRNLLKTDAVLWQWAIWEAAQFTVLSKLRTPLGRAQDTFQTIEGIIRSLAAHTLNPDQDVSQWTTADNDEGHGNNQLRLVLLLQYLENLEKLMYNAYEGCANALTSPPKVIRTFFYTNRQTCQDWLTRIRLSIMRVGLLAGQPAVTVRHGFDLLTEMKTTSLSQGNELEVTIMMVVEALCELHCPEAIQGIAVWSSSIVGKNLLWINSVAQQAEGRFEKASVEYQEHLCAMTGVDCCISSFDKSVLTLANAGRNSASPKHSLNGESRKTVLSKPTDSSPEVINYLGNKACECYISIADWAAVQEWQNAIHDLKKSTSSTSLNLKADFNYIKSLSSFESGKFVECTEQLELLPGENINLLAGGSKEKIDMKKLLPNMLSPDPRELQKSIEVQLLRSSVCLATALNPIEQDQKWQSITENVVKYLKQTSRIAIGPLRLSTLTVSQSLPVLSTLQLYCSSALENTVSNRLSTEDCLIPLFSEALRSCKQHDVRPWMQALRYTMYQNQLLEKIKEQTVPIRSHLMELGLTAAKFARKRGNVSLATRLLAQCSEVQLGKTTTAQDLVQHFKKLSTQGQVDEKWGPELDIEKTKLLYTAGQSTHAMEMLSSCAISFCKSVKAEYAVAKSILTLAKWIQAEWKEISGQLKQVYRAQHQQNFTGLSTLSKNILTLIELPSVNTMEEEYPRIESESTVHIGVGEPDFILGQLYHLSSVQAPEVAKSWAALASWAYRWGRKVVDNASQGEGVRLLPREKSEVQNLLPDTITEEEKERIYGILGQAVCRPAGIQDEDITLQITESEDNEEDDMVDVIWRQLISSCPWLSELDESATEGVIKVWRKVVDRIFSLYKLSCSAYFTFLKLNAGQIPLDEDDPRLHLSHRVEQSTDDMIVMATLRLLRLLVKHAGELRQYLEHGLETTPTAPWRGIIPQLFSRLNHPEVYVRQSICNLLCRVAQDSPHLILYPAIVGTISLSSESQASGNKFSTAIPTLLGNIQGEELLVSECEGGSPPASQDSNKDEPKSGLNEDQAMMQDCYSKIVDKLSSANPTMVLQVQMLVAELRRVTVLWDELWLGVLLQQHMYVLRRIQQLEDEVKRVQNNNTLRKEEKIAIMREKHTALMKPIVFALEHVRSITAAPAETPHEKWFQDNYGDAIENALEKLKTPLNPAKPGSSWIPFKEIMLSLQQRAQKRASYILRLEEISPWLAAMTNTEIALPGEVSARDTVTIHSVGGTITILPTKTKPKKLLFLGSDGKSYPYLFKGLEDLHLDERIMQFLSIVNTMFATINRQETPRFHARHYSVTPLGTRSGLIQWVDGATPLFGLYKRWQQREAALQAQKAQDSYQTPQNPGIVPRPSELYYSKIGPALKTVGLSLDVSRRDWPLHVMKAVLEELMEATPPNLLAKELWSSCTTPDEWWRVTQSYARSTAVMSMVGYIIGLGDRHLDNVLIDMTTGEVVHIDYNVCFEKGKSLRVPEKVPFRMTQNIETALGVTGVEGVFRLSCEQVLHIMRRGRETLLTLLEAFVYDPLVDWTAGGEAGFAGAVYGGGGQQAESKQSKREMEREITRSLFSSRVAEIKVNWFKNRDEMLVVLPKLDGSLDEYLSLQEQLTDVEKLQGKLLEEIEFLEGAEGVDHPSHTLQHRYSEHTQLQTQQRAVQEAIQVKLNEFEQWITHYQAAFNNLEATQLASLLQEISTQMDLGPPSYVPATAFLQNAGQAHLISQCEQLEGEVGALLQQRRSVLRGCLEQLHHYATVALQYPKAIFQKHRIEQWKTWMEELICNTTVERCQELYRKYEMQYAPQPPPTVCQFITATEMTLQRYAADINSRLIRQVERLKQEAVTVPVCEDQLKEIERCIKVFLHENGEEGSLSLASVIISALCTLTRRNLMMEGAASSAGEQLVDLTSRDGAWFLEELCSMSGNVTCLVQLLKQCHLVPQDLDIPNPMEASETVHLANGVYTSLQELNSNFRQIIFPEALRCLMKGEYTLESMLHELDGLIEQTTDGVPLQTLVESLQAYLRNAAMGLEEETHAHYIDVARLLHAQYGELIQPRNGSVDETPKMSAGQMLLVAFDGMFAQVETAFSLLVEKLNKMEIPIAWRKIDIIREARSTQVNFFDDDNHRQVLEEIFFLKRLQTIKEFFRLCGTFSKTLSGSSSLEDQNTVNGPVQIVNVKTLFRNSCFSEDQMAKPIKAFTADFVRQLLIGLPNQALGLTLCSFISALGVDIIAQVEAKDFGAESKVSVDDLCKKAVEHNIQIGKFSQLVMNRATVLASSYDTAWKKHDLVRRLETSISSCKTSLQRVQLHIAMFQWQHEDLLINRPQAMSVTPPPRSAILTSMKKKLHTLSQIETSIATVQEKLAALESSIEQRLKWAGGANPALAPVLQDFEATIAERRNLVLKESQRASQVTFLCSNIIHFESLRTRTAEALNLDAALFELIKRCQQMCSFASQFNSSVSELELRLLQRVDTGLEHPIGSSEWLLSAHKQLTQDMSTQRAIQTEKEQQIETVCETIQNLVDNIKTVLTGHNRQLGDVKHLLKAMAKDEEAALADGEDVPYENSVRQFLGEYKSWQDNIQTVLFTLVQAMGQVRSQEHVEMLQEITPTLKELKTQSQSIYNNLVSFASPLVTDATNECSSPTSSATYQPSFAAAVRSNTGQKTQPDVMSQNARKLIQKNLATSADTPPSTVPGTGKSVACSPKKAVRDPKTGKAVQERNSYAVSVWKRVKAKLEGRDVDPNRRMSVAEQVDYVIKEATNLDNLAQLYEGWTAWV
Sequence of Serine/threonine-protein kinase Nek3 (P51956 whole entry): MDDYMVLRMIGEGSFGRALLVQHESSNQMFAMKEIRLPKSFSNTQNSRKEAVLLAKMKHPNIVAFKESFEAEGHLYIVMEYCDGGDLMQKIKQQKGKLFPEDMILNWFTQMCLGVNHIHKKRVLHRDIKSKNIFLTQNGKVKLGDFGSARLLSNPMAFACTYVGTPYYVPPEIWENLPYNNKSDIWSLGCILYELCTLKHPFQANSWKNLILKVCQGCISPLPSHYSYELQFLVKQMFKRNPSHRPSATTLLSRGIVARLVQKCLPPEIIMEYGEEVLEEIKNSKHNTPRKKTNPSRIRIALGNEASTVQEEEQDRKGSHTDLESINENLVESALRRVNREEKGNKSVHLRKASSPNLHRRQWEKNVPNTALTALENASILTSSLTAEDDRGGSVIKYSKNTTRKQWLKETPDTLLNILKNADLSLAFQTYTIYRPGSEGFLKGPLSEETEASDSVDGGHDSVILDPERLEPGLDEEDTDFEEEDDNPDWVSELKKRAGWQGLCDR

For the molecule `CCOc1cc(N2CCC(O)CC2)ccc1Nc1ncc2c(n1)N(C)c1ccccc1C(=O)N2C`, in [1], the inhibition entry is “inactive”. In [2], this molecule yielded a mean residence time (MRT) of 2.2 h. The 50% inhibitory concentration (IC50) in data set [3], in data set [4], in data set [5], in data set [7], in data set [8] and in [9] was > 50 µM in each case. The concentration for half-maximal inhibition (IC50) in [11] was > 50 µM. Also, the inhibition at 50 µM in [6] is -14.5%; in data set [20] it was -10%. Moreover, the figures for the Activity in [10], in data set [18] and in [19] were 143 mM, 19% and 0.3 mg/dL, respectively. Besides, the inhibition in [12] is 15.6%; in data set [14] it was 11.3%; in data set [15], 11.6%; in data set [16], -0.6%; in data set [17] it was 1.9%; in data set [21] it was 100%. Also, in [13], the inhibition at 10 µM is -23%.
